Results collected from several papers.
Protocols differ between the studies behind these lines.
Target: Homeodomain-interacting protein kinase 1 (HIPK1, Homo sapiens, UniProt Q86Z02)

SMILES | assay | conditions | endpoint | value
Nc1ncc(-c2nc(N3CCOCC3)nc(N3CCOCC3)n2)c(C(F)F)n1 | binding, competition with immobilised ligand | 10 µM | remaining binding | 69%
Cc1nn(C)cc1-c1nc2c(N3CCN(Cc4ccc(Cl)cc4)CC3)c(Cl)cnc2[nH]1 | binding, competition with immobilised ligand | 1 µM | remaining binding | 66%
Cn1cc(-c2cc(F)cc(N3CCn4c(cc5c4CCCC5)C3=O)c2CO)cc(Nc2ccc(N3CCN(C4COC4)CC3)cn2)c1=O | enzyme activity, inhibitor | 0.1 µM | inhibition | 5%
COc1ncccc1-c1cnn2ccc(N3CCN(C(=O)OC(C)C)CC3)nc12 | binding, competition with immobilised ligand | 1 µM | remaining binding | 92%
CC(C)(C)c1cc(C=C(C#N)C#N)cc(Br)c1O | enzyme activity, inhibitor | 0.5 µM | remaining activity | 104%
Cn1cc(-c2cccc(N3CCc4c(sc5c4CC(C)(C)C5)C3=O)c2CO)cc(Nc2ccncn2)c1=O | enzyme activity, inhibitor | 1 µM | inhibition | -2%
O=c1[nH]c2ccccc2n1C1CCN(Cc2ccc(-c3[nH]c4cc5ncnc5cc4nc3-c3ccccc3)cc2)CC1 | cell-free assay | 0.5 µM | remaining signal | 106%
Cn1cncc1[C@@](O)(COc1ccc(C#N)cc1-c1ccc(OC(F)(F)F)cc1)c1ccc(C#N)cc1 | cell-free assay, competition with immobilised ligand | 1 µM | remaining binding | 79%
